Reference: PMC5186364 (Journal of molecular biology, 2016)
Like-named read-outs stand apart in the source and are kept apart here.

Tests used:
A3G-mycHis (APOBEC3G) = A3G-mycHis (APOBEC3G) (Homo sapiens, UniProt Q9HC16); assay: Fluorescence-based ssDNA cytosine deaminase assay with purified A3G-mycHis; assay type: biochemical; conditions: for reproducibility of A3G inhibitory activity (in words): introductory summary of own findings, assay format not stated
In short: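 Human A3G-mycHis purified by C-terminal His tag from HEK293T cells and diluted in pH 7.4 Tris buffer with Triton and protease inhibitors. Enzyme incubated with 10 pmol 6-FAM/TAMRA ssDNA containing one CCC site. Then UDG treatment for 2 hrs at 37 °C, NaOH cleavage for 30 min, and neutralisation. Fluorescence read at ex 490/em 520 nm. Peptides from 10 mM DMSO stocks; n = 3, mean ± SEM; IC50 from curve fit.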

A3G (APOBEC3G) [1] = conditions: biochemical assays, prior studies, ref [14]–[18], cited from earlier work
A3G (APOBEC3G) [2] = assay: PCR and restriction-based ssDNA deamination assay; assay type: biochemical, human; conditions: 10 nM A3G, 1 nM ssDNA, 37 °C, 30 min, pH 7.0, gel representative of >3 independent experiments

A3G-mycHis (APOBEC3G), sequence (Q9HC16 whole entry): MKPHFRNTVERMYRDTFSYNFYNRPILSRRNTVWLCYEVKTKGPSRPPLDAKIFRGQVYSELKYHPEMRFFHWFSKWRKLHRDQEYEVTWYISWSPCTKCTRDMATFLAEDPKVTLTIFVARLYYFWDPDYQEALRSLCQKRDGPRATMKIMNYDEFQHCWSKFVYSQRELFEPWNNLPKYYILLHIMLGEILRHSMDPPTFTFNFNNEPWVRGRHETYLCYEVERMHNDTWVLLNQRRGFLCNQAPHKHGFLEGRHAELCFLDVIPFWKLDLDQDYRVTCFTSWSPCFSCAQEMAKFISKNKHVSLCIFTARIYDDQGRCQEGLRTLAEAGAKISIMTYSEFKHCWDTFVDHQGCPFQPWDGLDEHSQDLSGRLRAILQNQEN

H-QLIHLYYFDCFSESA-OH [compound 6044]
specificity of A3G inhibition (in words) (A3G-mycHis (APOBEC3G); conclusion from scrambled and reverse peptide comparison): non-specific | reproducibility of A3G inhibitory activity (in words) (A3G-mycHis (APOBEC3G)): reproducible A3G inhibitory activity | published A3G inhibitory activity (in words) (A3G (APOBEC3G) [1]; listed as Vif 105–119): low micromolar inhibitory activities | published A3G inhibitory activity (in words) (A3G (APOBEC3G) [1]; listed as Vif peptide 105–119): sub-micromolar inhibitory activities

H-VKHHMYISGKAKGWF-OH [Vif25–39]
reproducibility of A3G inhibitory activity (in words) (A3G-mycHis (APOBEC3G)): did not find significant A3G inhibitory activity | A3G inhibitory effect (in words) (A3G (APOBEC3G) [2]): no inhibitory effect | published A3G inhibitory activity (in words) (A3G (APOBEC3G) [1]): low micromolar inhibitory activities | published A3G inhibitory activity (in words) (A3G (APOBEC3G) [1]; listed as Vif peptide 25–39): sub-micromolar inhibitory activities
